In ChEMBL document CHEMBL1122071, “Avermectin acyl derivatives with anthelmintic activity” (1982):

Columns and labels:
Format in all cases: functional
[1] = test system: Teladorsagia circumcincta; assay: Anthelmintic efficacy against immature (EL4) Ostertagia circumcincta (O. c) in sheep at dose of 0.1 mg/kg administered orally; 60-89%
[2] = test system: Oesophagostomum columbianum; assay: Anthelmintic efficacy against Oseophagostomum columbianum (Oe. c) in sheep at dose of 0.1 mg/kg administered orally; settings: route oral
Method in brief: (§1)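 Lambs experimentally infected with mixed gastrointestinal nematodes (H. contortus, O. circumcincta, T. axei, T. colubriformis, C. oncophora, Oe. columbianum) were dosed orally, 1–3 sheep per dose. An untreated infected group of 6 was included, with worm burdens given as the geometric mean number of worms per lamb. Efficacy was scored against adult and, where listed, EL4 stages.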

Haemonchus contortus [3] = assay: Anthelmintic efficacy against adult Haemonchus contortus (H.c) in sheep at dose of 0.1 mg/kg administered orally; settings: route oral; method in brief: as §1
Cooperia oncophora [4] = assay: Anthelmintic efficacy against immature (EL4) Cooperia oncopphora (C.o) in sheep at dose of 0.1 mg/kg administered orally; settings: route oral
Method in brief: (§2)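 Lambs were experimentally infected with mixed gastrointestinal nematodes: Haemonchus contortus, Ostertagia circumcincta, Trichostrongylus axei, T. colubriformis, Cooperia oncophora and Oesophagostomum columbianum. Dosing was oral, in mg/kg, with 3 sheep per dose group. An untreated infected group of 6 sheep served as reference, with worm burdens given as the geometric mean per lamb. Immature (EL4) and adult worms were scored separately.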

[5] = test system: Oesophagostomum columbianum; assay: Anthelmintic efficacy against Oseophagostomum columbianum (Oe. c) in sheep at dose of 0.05 mg/kg administered orally; settings: route oral; method in brief: as §2
[6] = test system: Teladorsagia circumcincta; assay: Anthelmintic efficacy against immature (EL4) Ostertagia circumcincta (O. c) in sheep at dose of 0.05 mg/kg administered orally; 0-19%
[7] = test system: Teladorsagia circumcincta; assay: Anthelmintic efficacy against adult Ostertagia circumcincta (O. c) in sheep at dose of 0.05 mg/kg administered orally; settings: route oral; method in brief: as §2
Haemonchus contortus [8] = assay: Anthelmintic efficacy against adult Haemonchus contortus (H.c) in sheep at dose of 0.025 mg/kg administered orally; settings: route oral; method in brief: as §2
[9] = test system: Teladorsagia circumcincta; assay: Anthelmintic efficacy against adult Ostertagia circumcincta (O. c) in sheep at dose of 0.025 mg/kg administered orally; settings: route oral; method in brief: as §1
Trichostrongylus axei [10] = assay: Anthelmintic efficacy against Trichostrongylus axei (T.a) in sheep at dose of 0.025 mg/kg administered orally; 20-59%; method in brief: as §1
Cooperia oncophora [11] = assay: Anthelmintic efficacy against adult Cooperia oncopphora (C.o) in sheep at dose of 0.025 mg/kg administered orally; 0-19%; method in brief: as §1
[12] = test system: Teladorsagia circumcincta; assay: Anthelmintic efficacy against immature (EL4) Ostertagia circumcincta (O. c) in sheep at dose of 0.025 mg/kg administered orally; settings: route oral
[13] = test system: Teladorsagia circumcincta; assay: Anthelmintic efficacy against adult Ostertagia circumcincta (O. c) in sheep at dose of 0.1 mg/kg administered orally; settings: route oral; method in brief: as §1
Haemonchus contortus [14] = assay: Anthelmintic efficacy against adult Haemonchus contortus (H.c) in sheep at dose of 0.05 mg/kg administered orally; settings: route oral; method in brief: as §2
[15] = test system: Trichostrongylus colubriformis; assay: Anthelmintic efficacy against Trichostrongylus colubriformis (T.c) in sheep at dose of 0.05 mg/kg administered orally; settings: route oral; method in brief: as §2
Cooperia oncophora [16] = assay: Anthelmintic efficacy against immature (EL4) Cooperia oncopphora (C.o) in sheep at dose of 0.025 mg/kg administered orally; settings: route oral
Trichostrongylus axei [17] = assay: Anthelmintic efficacy against Trichostrongylus axei (T.a) in sheep at dose of 0.05 mg/kg administered orally; settings: route oral; method in brief: as §2
Cooperia oncophora [18] = assay: Anthelmintic efficacy against adult Cooperia oncopphora (C.o) in sheep at dose of 0.1 mg/kg administered orally; 60-89%; method in brief: as §1
[19] = test system: Trichostrongylus colubriformis; assay: Anthelmintic efficacy against Trichostrongylus colubriformis (T.c) in sheep at dose of 0.025 mg/kg administered orally; settings: route oral; method in brief: as §1
Trichostrongylus axei [20] = assay: Anthelmintic efficacy against Trichostrongylus axei (T.a) in sheep at dose of 0.1 mg/kg administered orally; settings: route oral; method in brief: as §1
Cooperia oncophora [21] = assay: Anthelmintic efficacy against immature (EL4) Cooperia oncopphora (C.o) in sheep at dose of 0.05 mg/kg administered orally; 60-89%
[22] = test system: Trichostrongylus colubriformis; assay: Minimal dose necessary to eliminate > 83% of Trichostrongylus colubriformis infection in gerbils
[23] = test system: Trichostrongylus colubriformis; assay: Anthelmintic efficacy against Trichostrongylus colubriformis in sheep at dose of 0.1 mg/kg administered orally; settings: route oral; method in brief: as §1
[24] = test system: Oesophagostomum columbianum; assay: Anthelmintic efficacy against Oseophagostomum columbianum (Oe. c) in sheep at dose of 0.025 mg/kg administered orally; settings: route oral; method in brief: as §2
Cooperia oncophora [25] = assay: Anthelmintic efficacy against adult Cooperia oncopphora (C.o) in sheep at dose of 0.05 mg/kg administered orally; 0-19%; method in brief: as §1
[26] = test system: Oesophagostomum columbianum; assay: Anthelmintic efficacy against Oseophagostomum columbianum (Oe. c) in sheep at dose of 0.025 mg/kg administered orally; 60-89%; method in brief: as §1
Trichostrongylus axei [27] = assay: Anthelmintic efficacy against Trichostrongylus axei (T.a) in sheep at dose of 0.05 mg/kg administered orally; 60-89%; method in brief: as §1
[28] = test system: Oesophagostomum columbianum; assay: Anthelmintic efficacy against Oseophagostomum columbianum (Oe. c) in sheep at dose of 0.05 mg/kg administered orally; 60-89%; method in brief: as §1
Haemonchus contortus [29] = assay: Anthelmintic efficacy against adult Haemonchus contortus (H.c) in sheep at dose of 0.05 mg/kg administered orally; 60-89%; method in brief: as §1
Cooperia oncophora [30] = assay: Anthelmintic efficacy against immature (EL4) Cooperia oncopphora (C.o) in sheep at dose of 0.05 mg/kg administered orally; 20-59%
Cooperia oncophora [31] = assay: Anthelmintic efficacy against immature (EL4) Cooperia oncopphora (C.o) in sheep at dose of 0.025 mg/kg administered orally; 20-59%
[32] = test system: Teladorsagia circumcincta; assay: Anthelmintic efficacy against immature (EL4) Ostertagia circumcincta (O. c) in sheep at dose of 0.025 mg/kg administered orally; 0-19%
Haemonchus contortus [33] = assay: Anthelmintic efficacy against immature (EL4) Haemonchus contortus (H.c) in sheep at dose of 0.025 mg/kg administered orally; 20-59%
[34] = test system: Trichostrongylus colubriformis; assay: Anthelmintic efficacy against Trichostrongylus colubriformis (T.c) in sheep at dose of 0.025 mg/kg administered orally; 0-19%; method in brief: as §1
[35] = test system: Teladorsagia circumcincta; assay: Anthelmintic efficacy against adult Ostertagia circumcincta (O. c) in sheep at dose of 0.025 mg/kg administered orally; 60-89%; method in brief: as §1
[36] = test system: Trichostrongylus colubriformis; assay: Anthelmintic efficacy against Trichostrongylus colubriformis (T.c) in sheep at dose of 0.05 mg/kg administered orally; 60-89%; method in brief: as §1
Trichostrongylus axei [37] = assay: Anthelmintic efficacy against Trichostrongylus axei (T.a) in sheep at dose of 0.025 mg/kg administered orally; 0-19%; method in brief: as §1
Haemonchus contortus [38] = assay: Anthelmintic efficacy against immature (EL4) Haemonchus contortus (H.c) in sheep at dose of 0.05 mg/kg administered orally; 60-89%
Cooperia oncophora [39] = assay: Anthelmintic efficacy against immature (EL4) Cooperia oncopphora (C.o) in sheep at dose of 0.1 mg/kg administered orally; 20-59%
[40] = test system: Teladorsagia circumcincta; assay: Anthelmintic efficacy against adult Ostertagia circumcincta (O. c) in sheep at dose of 0.05 mg/kg administered orally; 60-89%; method in brief: as §1
[41] = test system: Trichostrongylus colubriformis; assay: Anthelmintic efficacy against Trichostrongylus colubriformis (T.c) in sheep at dose of 0.1 mg/kg administered orally; settings: route oral; method in brief: as §2
Haemonchus contortus [42] = assay: Anthelmintic efficacy against adult Haemonchus contortus (H.c) in sheep at dose of 0.025 mg/kg administered orally; 0-19%; method in brief: as §1
Haemonchus contortus [43] = assay: Anthelmintic efficacy against immature (EL4) Haemonchus contortus (H.c) in sheep at dose of 0.1 mg/kg administered orally; settings: route oral; method in brief: as §2
[44] = test system: Teladorsagia circumcincta; assay: Anthelmintic efficacy against immature (EL4) Ostertagia circumcincta (O. c) in sheep at dose of 0.1 mg/kg administered orally; 0-19
Cooperia oncophora [45] = assay: Anthelmintic efficacy against adult Cooperia oncopphora (C.o) in sheep at dose of 0.1 mg/kg administered orally; 0-19%; method in brief: as §1
[46] = test system: Teladorsagia circumcincta; assay: Anthelmintic efficacy against adult Ostertagia circumcincta (O. c) in sheep at dose of 0.25 mg/kg administered orally; 60-89%; method in brief: as §1
Trichostrongylus axei [47] = assay: Anthelmintic efficacy against Trichostrongylus axei (T.a) in sheep at dose of 0.25 mg/kg administered orally; 20-59%; method in brief: as §1
Haemonchus contortus [48] = assay: Anthelmintic efficacy against adult Haemonchus contortus (H.c) in sheep at dose of 0.25 mg/kg administered orally; settings: route oral; method in brief: as §1
Cooperia oncophora [49] = assay: Anthelmintic efficacy against adult Cooperia oncopphora (C.o) in sheep at dose of 0.25 mg/kg administered orally; 60-89%; method in brief: as §1
[50] = test system: Oesophagostomum columbianum; assay: Anthelmintic efficacy against Oseophagostomum columbianum (Oe. c) in sheep at dose of 0.25 mg/kg administered orally; settings: route oral; method in brief: as §1
[51] = test system: Trichostrongylus colubriformis; assay: Anthelmintic efficacy against Trichostrongylus colubriformis (T.c) in sheep at dose of 0.25 mg/kg administered orally; 60-89%; method in brief: as §1

CC[C@H](C)[C@H]1O[C@]2(C=C[C@@H]1C)C[C@@H]1C[C@@H](C/C=C(\C)[C@@H](O[C@H]3C[C@@H](OC)[C@@H](O[C@H]4C[C@@H](OC)[C@@H](OC(C)=O)[C@H](C)O4)[C@H](C)O3)[C@@H](C)/C=C/C=C3\CO[C@@H]4[C@H](O)C(C)=C[C@@H](C(=O)O1)[C@]34O)O2
Efficacy [1]: 60% | Efficacy [2]: >90% | Efficacy (Haemonchus contortus [3]): >90% | Efficacy (Cooperia oncophora [4]): >90% | Efficacy [5]: >90% | Efficacy [6]: 0% | Efficacy [7]: >90% | Efficacy (Haemonchus contortus [8]): >90% | Efficacy [9]: >90% | Efficacy (Trichostrongylus axei [10]): 20% | Efficacy (Cooperia oncophora [11]): 0% | Efficacy [12]: 19% | Efficacy [13]: >90% | Efficacy (Haemonchus contortus [14]): >90% | Efficacy [15]: >90% | Efficacy (Cooperia oncophora [16]): 89% | Efficacy (Trichostrongylus axei [17]): >90% | Efficacy (Cooperia oncophora [18]): 60% | Efficacy [19]: >90% | Efficacy (Trichostrongylus axei [20]): >90% | Efficacy (Cooperia oncophora [21]): 60% | Dose [22]: 0.031 mg/kg | Efficacy [23]: >90% | Efficacy [24]: >90% | Efficacy (Cooperia oncophora [25]): 0%

CC[C@H](C)[C@H]1O[C@]2(CC(O)[C@@H]1C)C[C@@H]1C[C@@H](C/C=C(\C)[C@@H](OC3CC(OC)C(OC4CC(OC)C(O)C(C)O4)C(C)O3)[C@@H](C)/C=C/C=C3\CO[C@@H]4[C@H](OC)C(C)=C[C@@H](C(=O)O1)[C@]34O)O2 (stereo not given in full) [AVERMECTIN A2]
Efficacy [2]: >90% | Efficacy (Haemonchus contortus [3]): >90% | Efficacy [26]: 60% | Efficacy (Trichostrongylus axei [27]): 60% | Efficacy [28]: 60% | Efficacy (Haemonchus contortus [29]): 60% | Efficacy [6]: 0% | Efficacy (Cooperia oncophora [11]): 0% | Efficacy (Cooperia oncophora [30]): 20% | Efficacy (Cooperia oncophora [31]): 20% | Efficacy [32]: 0% | Efficacy (Haemonchus contortus [33]): 20% | Efficacy [13]: >90% | Efficacy [34]: 0% | Efficacy [35]: 60% | Efficacy [36]: 60% | Efficacy (Trichostrongylus axei [37]): 0% | Efficacy (Haemonchus contortus [38]): 60% | Efficacy (Cooperia oncophora [39]): 20% | Efficacy [40]: 60% | Efficacy [41]: >90% | Efficacy (Trichostrongylus axei [20]): >90% | Dose [22]: 0.05 mg/kg | Efficacy (Cooperia oncophora [25]): 0% | Efficacy (Haemonchus contortus [42]): 0% | Efficacy (Haemonchus contortus [43]): >90% | Efficacy [44]: 0% | Efficacy (Cooperia oncophora [45]): 0%

CC[C@H](C)[C@H]1O[C@]2(CC(OC(C)=O)[C@@H]1C)C[C@@H]1C[C@@H](C/C=C(\C)[C@@H](OC3CC(OC)C(OC4CC(OC)C(OC(C)=O)C(C)O4)C(C)O3)[C@@H](C)/C=C/C=C3\CO[C@@H]4[C@H](OC)C(C)=C[C@@H](C(=O)O1)[C@]34O)O2 (stereo not given in full)
Efficacy [46]: 60% | Efficacy (Trichostrongylus axei [47]): 20% | Efficacy (Haemonchus contortus [48]): >90% | Efficacy (Cooperia oncophora [49]): 60% | Efficacy [50]: >90% | Dose [22]: 0.5 mg/kg | Efficacy [51]: 60%
